This is an account of results in PMC3180826 (ACS chemical neuroscience, 2010).

The target in data set [1] is T1, M2 (Homo sapiens, UniProt P08172).
T1 sequence (P08172 1-466): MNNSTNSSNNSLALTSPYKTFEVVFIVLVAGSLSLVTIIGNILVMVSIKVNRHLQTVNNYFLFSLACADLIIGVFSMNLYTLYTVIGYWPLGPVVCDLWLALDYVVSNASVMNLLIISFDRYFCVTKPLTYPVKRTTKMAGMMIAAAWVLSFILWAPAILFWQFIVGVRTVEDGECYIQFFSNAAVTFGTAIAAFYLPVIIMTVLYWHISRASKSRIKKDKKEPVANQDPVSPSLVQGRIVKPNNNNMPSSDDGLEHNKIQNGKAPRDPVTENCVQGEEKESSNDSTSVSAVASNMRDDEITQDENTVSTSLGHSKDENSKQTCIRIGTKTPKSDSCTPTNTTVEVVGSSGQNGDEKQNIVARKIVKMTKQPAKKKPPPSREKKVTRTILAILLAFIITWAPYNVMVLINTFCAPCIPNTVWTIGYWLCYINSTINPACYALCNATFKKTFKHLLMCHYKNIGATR
The data set is described as follows: Antagonism of EC80 ACh response, calcium mobilization, M2. The data set is classed as cell-based. The following applies: read-out: M2 antagonism IC50; attenuation of EC80 ACh response.

The target of data set [2] is T2, M5 (Homo sapiens, UniProt P08912).
T2 sequence (P08912 1-532): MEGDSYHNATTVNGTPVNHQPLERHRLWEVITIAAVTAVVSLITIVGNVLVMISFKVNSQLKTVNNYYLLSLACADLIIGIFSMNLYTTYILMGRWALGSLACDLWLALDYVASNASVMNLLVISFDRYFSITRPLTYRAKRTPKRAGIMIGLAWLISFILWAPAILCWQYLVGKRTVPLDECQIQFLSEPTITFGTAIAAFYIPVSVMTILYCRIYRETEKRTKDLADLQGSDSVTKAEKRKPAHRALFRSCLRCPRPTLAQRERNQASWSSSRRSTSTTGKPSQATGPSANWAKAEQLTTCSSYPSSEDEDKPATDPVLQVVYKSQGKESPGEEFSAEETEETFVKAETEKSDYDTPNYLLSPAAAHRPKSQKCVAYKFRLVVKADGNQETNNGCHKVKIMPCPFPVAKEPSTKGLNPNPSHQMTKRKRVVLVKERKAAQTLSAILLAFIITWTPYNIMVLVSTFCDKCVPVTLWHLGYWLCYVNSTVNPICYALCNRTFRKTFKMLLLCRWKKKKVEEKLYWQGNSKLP
As to the kind of experiment: Antagonism of EC80 ACh response, calcium mobilization, M5. The data set is classed as cell-based. The note with it: read-out: M5 antagonism IC50; attenuation of EC80 ACh response.

The target of data set [3] is T3, rM1 receptor (Rattus norvegicus, UniProt P08482).
T3 sequence (P08482 1-460): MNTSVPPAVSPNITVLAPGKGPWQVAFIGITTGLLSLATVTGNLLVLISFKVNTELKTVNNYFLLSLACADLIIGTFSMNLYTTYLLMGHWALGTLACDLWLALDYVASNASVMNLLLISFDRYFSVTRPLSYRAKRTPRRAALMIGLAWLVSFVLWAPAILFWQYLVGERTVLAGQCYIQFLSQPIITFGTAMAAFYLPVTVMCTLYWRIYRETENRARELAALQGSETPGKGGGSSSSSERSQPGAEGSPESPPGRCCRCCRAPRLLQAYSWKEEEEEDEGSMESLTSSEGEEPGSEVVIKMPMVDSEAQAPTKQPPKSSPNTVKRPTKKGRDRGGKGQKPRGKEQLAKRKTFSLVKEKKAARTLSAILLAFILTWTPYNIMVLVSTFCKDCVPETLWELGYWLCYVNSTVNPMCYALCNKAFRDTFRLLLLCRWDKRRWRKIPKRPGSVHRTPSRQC
The data set is described as follows: Calcium mobilization assay, CHO-K1 cells stably expressing rM1. The data set is classed as cell-based. The following applies: for M1 potency and efficacy (SAR statement): substitution around the benzyl ring; for EC50: read-out: M1 EC50.

Data set [4] deals with scopolamine-induced deficits in contextual fear conditioning. The data set is described as follows: Contextual fear conditioning, scopolamine-induced deficit. The data set is classed as in vivo. The following applies: rat; for effect on acquisition of contextual fear conditioning response: 0.2 mg/kg s.c., 15 minutes prior to training, 0.2 mg/kg. The gist of the method:
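Male Sprague–Dawley rats (380–420 g) were habituated to vehicle injections for 2 days. Test compound (1–10 mg/kg ip) was given 30 min before training, and scopolamine (0.2 mg/kg sc) or vehicle 15 min before. Training used two 1 s, 0.5 mA footshocks 2.5 min apart, with a vanilla odour cue. At 24 h, video-scored freezing over 7 min was expressed as percent. Groups had 3–4 rats; one-way ANOVA with Dunnett's test against vehicle/scopolamine.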

Data set [5] deals with hM3 (Homo sapiens, UniProt P20309). The data set is described as follows: Calcium mobilization assay, agonist mode, M3. The data set is classed as cell-based. The following applies: up to 30 μM. The gist of the method: (§1)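 CHO-K1 cells stably expressing hM2/Gqi5 or rM4/Gqi5 (6 × 10^4 cells/well), or hM3 or hM5 (5 × 10^4 cells/well), were cultured overnight at 37 °C in 5% CO2. Cells were loaded with 2 μM Fluo-4 AM for 1 h at 37 °C in HBSS with 20 mM HEPES and 2.5 mM probenecid, pH 7.4. Eight-point test compound concentration series were added at 19 s of a 130 s read. Calcium flux was read as fluorescence fold over basal.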
Chain of hM3 (P20309 whole entry): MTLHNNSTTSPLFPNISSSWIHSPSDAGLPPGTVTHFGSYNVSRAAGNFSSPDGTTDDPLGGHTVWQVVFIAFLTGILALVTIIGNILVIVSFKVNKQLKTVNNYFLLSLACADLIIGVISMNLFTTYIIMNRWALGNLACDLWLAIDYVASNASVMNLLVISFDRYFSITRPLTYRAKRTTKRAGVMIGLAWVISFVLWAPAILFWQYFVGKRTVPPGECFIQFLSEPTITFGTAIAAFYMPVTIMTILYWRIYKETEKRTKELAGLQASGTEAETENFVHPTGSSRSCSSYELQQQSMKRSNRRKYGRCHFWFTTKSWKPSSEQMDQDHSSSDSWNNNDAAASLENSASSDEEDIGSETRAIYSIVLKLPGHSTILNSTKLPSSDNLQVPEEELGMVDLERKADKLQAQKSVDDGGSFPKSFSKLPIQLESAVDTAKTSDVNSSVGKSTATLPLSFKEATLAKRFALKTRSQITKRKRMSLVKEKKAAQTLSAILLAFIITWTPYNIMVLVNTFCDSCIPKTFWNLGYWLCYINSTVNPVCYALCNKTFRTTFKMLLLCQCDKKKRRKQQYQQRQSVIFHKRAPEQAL

Data set [6] concerns the target T4, rM4 (Rattus norvegicus, UniProt P08485).
T4 sequence (P08485 1-478): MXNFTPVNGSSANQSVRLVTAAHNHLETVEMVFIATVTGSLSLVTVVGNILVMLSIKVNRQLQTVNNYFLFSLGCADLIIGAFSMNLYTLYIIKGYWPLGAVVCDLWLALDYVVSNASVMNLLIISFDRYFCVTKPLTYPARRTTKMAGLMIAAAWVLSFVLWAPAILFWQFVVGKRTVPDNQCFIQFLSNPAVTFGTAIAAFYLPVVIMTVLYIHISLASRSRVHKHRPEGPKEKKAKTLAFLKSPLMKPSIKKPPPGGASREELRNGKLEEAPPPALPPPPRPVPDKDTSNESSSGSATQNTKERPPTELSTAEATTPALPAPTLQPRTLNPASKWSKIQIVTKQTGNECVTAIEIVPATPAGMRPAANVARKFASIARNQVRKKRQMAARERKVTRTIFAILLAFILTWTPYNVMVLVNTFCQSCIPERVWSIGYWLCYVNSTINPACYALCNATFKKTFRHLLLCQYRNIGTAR
As to the kind of experiment: Calcium mobilization assay, agonist mode, M4. The data set is classed as cell-based. The following applies: up to 30 μM. The gist of the method:
as §1

The target in data set [7] is T5, M1 (Rattus norvegicus, UniProt P08482).
T5 sequence (P08482 1-460): T3 sequence (P08482 1-460)
The data set is described as follows: HTS confirmation concentration-response in M1-CHO cells. The data set is classed as cell-based. The following applies: for sensitivity to block by atropine: concentration series in the presence of atropine; for EC50: read-out: M1 EC50, from the DPI DMSO stock.

In data set [8] the target is T6, hM5 (Homo sapiens, UniProt P08912).
T6 sequence (P08912 1-532): T2 sequence (P08912 1-532)
As to the kind of experiment: Calcium mobilization assay, agonist mode, M5. The data set is classed as cell-based. The following applies: up to 30 μM. An outline of the steps:
as §1

The target of data set [9] is T7, hM2 (Homo sapiens, UniProt P08172).
T7 sequence (P08172 1-466): T1 sequence (P08172 1-466)
The data set is described as follows: Calcium mobilization assay, agonist mode, M2. The note with it: up to 30 μM. The data set is classed as cell-based. An outline of the steps:
as §1

Data set [10] deals with T8, rM1 Y381A (Rattus norvegicus, UniProt P08482, Y381A).
T8 sequence (P08482 1-460 Y381A): T3 sequence (P08482 1-460) with Y381A
As to the kind of experiment: Calcium mobilization in rM1 Y381A. The data set is classed as cell-based. The following applies: for potency at M1 Y381A compared with WT M1: M1Y381A CHO cells vs WT M1 CHO cells.

A short description of data set [11]: Plasma-brain exposure profile PK study. The data set is classed as in vivo. The following applies: rat. An outline of the steps: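 Test compound was dissolved in sterile water at 5 mg/mL and dosed at 10 mg/kg ip in male Sprague–Dawley rats (225–250 g). Plasma and brain were collected at 0.5, 1, 2, 4 and 8 h, with three rats per time point. Brains were homogenized 1:3 in PBS, and samples were extracted by acetonitrile/0.1% formic acid precipitation with internal standard. Quantification was by LC-MS/MS SRM (10–2000 ng/mL calibration), with noncompartmental analysis.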

Data set [12] is described as follows: Aqueous solubility. The data set is classed as physicochemical. The note with it: water.
Where [13] appears, read: rM1 CHO-K1, calcium mobilization.

Where a chain is given by its changes, count along the chain named.

With `Cc1ccccc1CN1CCC(N2CCC(n3c(=O)[nH]c4ccccc43)CC2)CC1` [TBPB], the IC50 in data set [1] was found to be 1100 nM; in data set [2], 10100 nM.
As for `CCOC(=O)N1CCC(NCCNC(=O)c2cccc(OC)c2)CC1.O=C(O)C(F)(F)F` [VU0360014], the “M1 potency and efficacy (SAR statement)” value in data set [3] is “retaining substantial potency and efficacy”.
Regarding `CN1[C@@H]2C[C@@H](OC(=O)[C@H](CO)c3ccccc3)C[C@H]1[C@@H]1O[C@@H]12` [scopolamine], the figures for the “effect on acquisition of contextual fear conditioning response” value in data set [4] and in data set [4] (listed as Scopolamine) were “significant disruption” and “robust disruption”, respectively.
For the molecule `CCOC(=O)N1CCC(NCCNC(=O)c2cccs2)CC1` [VU0177548], the “agonist activity at M3” value in data set [5] is “no alteration was detected in baseline”. Further, in data set [6], the “agonist activity at M4” value is given as “no alteration was detected in baseline”. Further, in [7] (M1-CHO vs M4/Gqi5 CHO cells), the “selectivity for M1 vs. M4” value is given as over 50 fold. In addition, in [7], the “sensitivity to block by atropine” value is listed as “sensitive to block by atropine”. The EC50 was about 1000 nM in data set [7]; 1740 nM in data set [3] (setting [13]); 1230 nM in data set [10] (read-out: rM1 Y381A EC50, rM1 Y381A cells). Further, in data set [8], the “agonist activity at M5” value was “no alteration was detected in baseline”. Also, the “agonist activity at M2” value in data set [9] was “no alteration was detected in baseline”. The “rM1 Y381A AChmax (maximal efficacy)” value in [10] (rM1 Y381A cells) was found to be 44.69 % max.
Consider `CCOC(=O)N1CCC(NCCNC(=O)c2cccc(F)c2)CC1.O=C(O)C(F)(F)F` [VU0359995], for which the “M1 potency and efficacy (SAR statement)” value in data set [3] was “retaining substantial potency and efficacy”.
The same measure, in the same setting: the result for `CCOC(=O)N1CCC(NCCNC(=O)c2ccc(F)cc2)CC1.O=C(O)C(F)(F)F` [VU0359993] reads “retaining substantial potency and efficacy”.
On to `Clc1ccc2c(c1)N=C(N1CCNCC1)c1ccccc1N2` [NDMC, N-desmethylclozapine, reference compound], for which, in [10], the “potency at M1 Y381A compared with WT M1” value is “potency similar to that observed in cells expressing WT M1”.
With `CCOC(=O)N1CCC(NCCNC(=O)c2ccccc2Cl)CC1` [VU0207811], the “agonist activity at M3” value in [5] was “no alteration was detected in baseline”. In addition, the “agonist activity at M4” value in data set [6] was “no alteration was detected in baseline”. For the same molecule, in [7], the “sensitivity to block by atropine” value was “sensitive to block by atropine”. For the same molecule, the EC50 in data set [7] is about 1000 nM; in data set [3] (setting [13]), 804 nM. For the same molecule, the “agonist activity at M5” value in [8] was “no alteration was detected in baseline”. Further, in data set [9], the “agonist activity at M2” value is reported as “no alteration was detected in baseline”. For the same molecule, in [10] (rM1 Y381A cells), the “rM1 Y381A AChmax (maximal efficacy)” value came to 45.80 % max.
Consider `CCOC(=O)N1CCC(NCCNC(=O)c2ccccc2C)CC1` [VU0357017, ethyl 4-(2-(2-methylbenzamido)ethylamino)piperidine-1-carboxylate], for which the “agonist activity at M3” value in [5] is recorded as “no activity”. Further, the “agonist activity at M4” value in data set [6] is listed as “no activity”. The “agonist activity at M5” value in data set [8] was “no activity”. Further, the “ACh Max efficacy” value in [3] (setting [13]) is 80.52 % ACh Max. In addition, the “agonist activity at M2” value in data set [9] was “no activity”. Further, the “reversal of scopolamine-induced deficits in contextual fear conditioning” value in data set [4] (10 mg/kg i.p., scopolamine 0.2 mg/kg s.c., p < 0.05) is on record as “significant reversal”. In data set [11] (male, Sprague-Dawley, brain and plasma, ip, 10 mg/kg), the Kp is 1.46. In data set [11] (10 mg/kg i.p., brain), this molecule returned a brain level of 4338.90 ± 1071.20 ng/mL. This molecule also registered a plasma level in data set [11] (10 mg/kg i.p., plasma) of 1053.49 ± 276.03 ng/mL. Moreover, the central penetrance result in data set [11] (i.p. administration) is on record as “centrally-penetrant”. For the same molecule, in data set [10], the “potency at M1 Y381A compared with WT M1” value is “potencies similar to those observed in WT M1 CHO cells”. This molecule yielded a solubility in [12] of over 25 mg/mL.
